Our source for the AC50 and activity change, negative = inhibition values is PubChem BioAssay AID493226 (Broad Institute, 2011).

The subject of assay [1] is HMLE_shECad viability, CellTiter-Glo luminescence, 72 h. Put plainly: breast cancer stem cell viability inhibitors – luminescence, dry powder, set 2, dose response (AID 493226). The method in brief:
(§1)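 Material: HMLE cells with stable E-cadherin knockdown (HMLE_shECad), EMT-induced CSC model; Amount: 2000 cells/well; Medium: serum-free CSC screening medium; Dosing: 100 nL compound per well by pin transfer; Schedule: ≥4 h attachment, ~72 h compound exposure, 37 °C; Technique: CellTiter-Glo luminescence.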

Test in assay [2]: as above
The following applies: HMLE_shECad viability, CellTiter-Glo luminescence, 72 h; at 30 µM (top of the series). The method in brief: as §1

Several values for one entry are separate records, joined by “and”; a condition that tells them apart may be missing. Equal entries are not always repeated. Records with an inconclusive call do not appear. Activity calls are given as the source filed them.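 The calls were made as follows: active = every repeat test active, with falling cell-viability signal and fitted midpoint potency at most ten times the top dose; inconclusive = tests disagree, flat partial drop, or a poor curve fit; inactive = every test flat, too weak, or rising.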

On to `CC(C)(C)c1ccc2c(c1)OC(C(=O)N/N=C/c1ccc[nH]1)CO2` (stereo not given), for which, in assay [1], the AC50 was 2.52 µM and 2.79 µM.

In the case of `O=C(CCc1ccccc1)NC1=NCCS1`, in assay [2], the activity change, negative = inhibition is -2.41% (inactive).

For the compound `O=C(COc1cc(Cl)ccc1Cl)N/N=C/c1ccc[nH]1`, the half-maximal activity concentration (AC50) in assay [1] is 3.39 µM. The same measure, in the same setting: the figure for `O=C(COc1ccc(Cl)cc1)N/N=C/c1ccc[nH]1` is 22.5 µM; for `Cc1cc(C)c(/C=N/NC(=O)COc2ccc(Cl)cc2Cl)[nH]1` it is 12.6 µM. `O=C(/C=C/c1cc(Cl)ccc1Cl)NC1=NCCS1`: the activity change, negative = inhibition in assay [2] was -13.1% (inactive). As for `CC(=O)Oc1ccc(/C=C/C(=O)NC2=NCCS2)cc1`, in assay [2], the activity change, negative = inhibition was -16.2% (inactive).

Take `NNC(=O)COc1ccc(Cl)cc1Cl`: the activity change, negative = inhibition in assay [2] was -13% (inactive).

`CN(C)c1ccc(/C=C/C(=O)NC2=NCCS2)cc1`: the AC50 in assay [1] was 27.3 µM. `O=C(NC1=NCCS1)c1cc2ccccc2[nH]1`: in assay [2], the activity change, negative = inhibition is -16.7% (inactive). In the case of `O=C(COc1ccccc1F)N/N=C/c1ccc[nH]1`, in assay [2], the activity change, negative = inhibition is 3.8% (inactive). The same measure, in the same setting: the same measure for `Cc1c(C(=O)NC2=NCCS2)oc2ccccc12`: -22.6% (inactive). `O=C(COc1c(Cl)cc(Cl)cc1Cl)N/N=C/c1ccc[nH]1`: the AC50 in assay [1] was 1.16 µM. On the same count and under the same terms, the same measure for `CC(C)c1ccc(/C=C/C(=O)Nc2ccccc2)cc1`: 3.44 µM.

Take `O=C(COc1ccc(Cl)cc1Cl)N/N=C/c1cccs1`: the activity change, negative = inhibition in assay [2] is -4.9% (inactive). Take `COc1ccc(/C=C/C(=O)NC2=NCCS2)c(OC)c1`: the AC50 in assay [1] was 9.45 µM.

Regarding `Cc1cc(Cl)ccc1OCC(=O)N/N=C/c1ccc[nH]1`, the AC50 in assay [1] is 2.89 µM. As to `CC(C)c1ccc(/C=C/C(=O)O)cc1`, the activity change, negative = inhibition in assay [2] was 4.33% (inactive). `O=Cc1ccc[nH]1`: the activity change, negative = inhibition in assay [2] is -5.79% (inactive). Take `O=C(/C=C/c1ccc(Cl)c(Cl)c1)NC1=NCCS1`: the activity change, negative = inhibition in assay [2] was 8.35% (inactive). `O=C(N/N=C/c1ccc[nH]1)c1cc2ccccc2o1`: the AC50 in assay [1] is 6.33 µM. Turning to `C/C(=N\NC(=O)COc1ccc(Cl)cc1Cl)c1ccc[nH]1`, the activity change, negative = inhibition in assay [2] was -10.8% (inactive). As to `CCNC(=O)/C=C/c1ccc(C(C)C)cc1`, the activity change, negative = inhibition in assay [2] was 0.062% (inactive).

Take `Cc1ccccc1NCC(=O)N/N=C/c1ccc[nH]1`: the activity change, negative = inhibition in assay [2] is -14.1% (inactive). Take `Cc1ccccc1/C=C/C(=O)NC1=NCCS1`: in assay [2], the activity change, negative = inhibition was -11.7% (inactive). As for `Cc1ccc(/C=N/NC(=O)COc2ccc(Cl)cc2Cl)[nH]1`, in assay [1], the AC50 was 14.3 µM. In the case of `CC(C)c1ccc(/C=C/C(=O)NC2=NCCS2)cc1`, the AC50 in assay [1] was 0.839 µM. For the compound `COc1ccc(OC)c(/C=C/C(=O)NC2=NCCS2)c1`, the activity change, negative = inhibition in assay [2] is 4.36% (inactive).

For the compound `O=C(NC1CCCC1)c1ccc(COc2ccccc2)o1`, the activity change, negative = inhibition in assay [2] is -15.7% (inactive).

Consider `COc1cc(/C=C/C(=O)NC2=NCCS2)cc(OC)c1OC`, for which the activity change, negative = inhibition in assay [2] is 0.693% (inactive). For `O=C(COc1ccc(F)cc1Cl)N/N=C/c1ccc[nH]1`, in assay [1], the AC50 was 8.88 µM. In the case of `Cc1csc(NC(=O)/C=C/c2ccc(C(C)C)cc2)n1`, the AC50 in assay [1] is 3.29 µM.

As to `O=C(COc1ccc(Cl)cc1Cl)N/N=C/c1cnc[nH]1`, the activity change, negative = inhibition in assay [2] is 3.31% (inactive). Still for that read-out and setting: the same measure for `CCN(CC)C(=O)/C=C/c1ccc(C(C)C)cc1`: -2.71% (inactive). In the case of `Cc1csc(NC(=O)c2ccc(COc3ccccc3)o2)n1`, the AC50 in assay [1] was 1.18 µM. Still for that read-out and setting: the figure for `O=C(COc1ccc(Cl)cc1Cl)N/N=C/c1ccc[nH]1` is 2.38 µM and 3.33 µM. In the case of `O=C(COc1ccc(Cl)cc1Cl)N/N=C/c1ccco1`, the activity change, negative = inhibition in assay [2] was -7.8% (inactive). On the same count and under the same terms, the same measure for `O=C(C#Cc1ccccc1)NC1=NCCS1`: 3.65% (inactive); for `O=C(N/N=C/c1ccc[nH]1)C1Cc2ccccc2O1` (stereo not given): 12.7% (inactive); for `O=C(O)c1ccc(COc2ccccc2)o1`: -1.91% (inactive).
